Measured values pooled from the literature.
Protocols differ between the studies behind these lines.
PRKCA: Protein kinase C alpha type (PRKCA, Homo sapiens, UniProt P17252)
Dipeptidyl peptidase 8: Dipeptidyl peptidase 8 (Homo sapiens, UniProt Q6V1X1)
Nos1: Nitric oxide synthase 1 (Nos1, Rattus norvegicus, UniProt P29476)
HDAC8: Histone deacetylase 8 (HDAC8, Homo sapiens, UniProt Q9BY41)

| Structure (SMILES) | target | test | conditions | inhibition [%] |
| --- | --- | --- | --- | --- |
| C#Cc1n[nH]c2c(-c3cn([C@@H](C)c4ccccc4)c(=O)[nH]c3=O)cc(F)cc12 | PRKCA | enzyme activity, inhibitor | 0.1 µM | 9.6 |
| N#Cc1ccc(NCCNCC(=O)N2N=CCC2C#N)nc1 (stereo not drawn) | Dipeptidyl peptidase 8 | enzyme activity, inhibitor | 1 µM | 0 |
| c1ccc(C(NCCNC(c2ccccc2)c2ccccc2)c2ccccc2)cc1 | Nos1 | enzyme activity, inhibitor | 10 µM | 6 |
| CCOC(=O)c1ccc(OC(=O)CCCCCNC(=N)N)cc1 | Ubiquitin carboxyl-terminal hydrolase 8 (USP8, Homo sapiens, UniProt P40818) | enzyme activity, inhibitor | 10 µM | 0 |
| Cn1cc(-c2cc(F)cc(N3CCn4c(cc5c4CCCC5)C3=O)c2CO)cc(Nc2ccc(N3CCN(C4COC4)CC3)cn2)c1=O | Testis-specific serine/threonine-protein kinase 2 (TSSK2, Homo sapiens, UniProt Q96PF2) | enzyme activity, inhibitor | 0.1 µM | 17 |
| COCc1c(-c2cc3cc(C)cc(OC)c3s2)c2c(N)ncnn2c1CN1CCNC(=O)C1 | Nos1 | enzyme activity, inhibitor | 10 µM | -8 |
| COc1cc(Nc2ncc(F)c(Nc3ccc4c(n3)NC(=O)C(C)(C)O4)n2)cc(OC)c1OC | Cyclin-dependent kinase 11B (CDK11B, Homo sapiens, UniProt P21127) | binding, competition with immobilised ligand | 10 µM | 0 |
| CCN(CC)CCCC[C@H](NC(=O)[C@H](CC(C)C)NC(=O)[C@H](C)NC(=O)[C@H](Cc1ccccc1)NC(=O)c1ccc(C(C)(C)C)cc1)C(=O)N[C@@H](CO)C(=O)OC | Mu-type opioid receptor (OPRM1, Homo sapiens, UniProt P35372) | ligand displacement, radioligand | 10 µM | 51 |
| C[C@H](C(=O)N[C@H]1COc2ccccc2[C@@H]1S(C)(=O)=O)c1ccc(F)cc1 | Nos1 | enzyme activity, inhibitor | 10 µM | 6 |
| CN(C)C(=O)COC(=O)Cc1ccc(OC(=O)c2ccc(NC(=N)N)cc2)cc1 | Dipeptidyl peptidase 8 | enzyme activity, inhibitor | 10 µM | 8 |
| O=c1ccc2ccc3occc3c2o1 | HDAC8 | enzyme activity, inhibitor | 10 µM | 33.9 |
| N=C(N)c1ccc2cc(OC(=O)c3ccc(N=C(N)N)cc3)ccc2c1 | Dipeptidyl peptidase 8 | enzyme activity, inhibitor | 10 µM | 8 |
| C#Cc1n[nH]c2c(-c3cn(C(C)c4ccccn4)c(=O)[nH]c3=O)cc(F)cc12 (stereo not drawn) | Tyrosine-protein kinase Yes (YES1, Homo sapiens, UniProt P07947) | enzyme activity, inhibitor | 1 µM | -0.2 |
| Cn1cc(-c2cccc(N3CCc4c(sc5c4CC(C)(C)C5)C3=O)c2CO)cc(Nc2ccncn2)c1=O | PRKCA | enzyme activity, inhibitor | 1 µM | 5 |
| COc1c2ccoc2cc2oc(=O)ccc12 | HDAC8 | enzyme activity, inhibitor | 10 µM | 34.4 |
